Experimental findings from ChEMBL document CHEMBL3351671, “Synthesis and anticancer activity of (E)-2-benzothiazole hydrazones” (Eur J Med Chem, 2014) are described below.

Each structure is given as a SMILES string.

Series [1] in a line: Cytotoxicity against human HL60 cells after 72 hrs by MTT assay. Type of series: functional, cell-based. The conditions noted are these: HL-60, 72 h. In outline: (§1)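 Cells grown in DMEM with 10% fetal bovine serum, 2 mM glutamine, 100 U/mL penicillin and streptomycin at 37 °C under 5% CO₂. Compounds were dissolved in DMSO, diluted with water and incubated with cells for 72 h. Viability was read by MTT reduction to formazan. IC₅₀ with 95% confidence interval, triplicate experiments.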
(In general: Formazan colour is commonly taken as a measure of viable cells.)

A further series concerns MDA-MB-435. Nature of the series: Cytotoxicity against human MDA-MB-435 cells after 72 hrs by MTT assay. The class given is functional, cell-based. Conditions: MDA-MB-435, 72 h. In outline:
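Cells grown in DMEM with 10% fetal bovine serum, 2 mM glutamine, 100 U/mL penicillin and streptomycin at 37 °C under 5% CO₂. Compounds were dissolved in DMSO, diluted with water and incubated with cells for 72 h. […] Viability was read by MTT reduction to formazan. IC₅₀ with 95% confidence interval, triplicate experiments.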

Series [2] is described as follows: Cytotoxicity against human HCT8 cells after 72 hrs by MTT assay. Type of series: functional, cell-based. Conditions: HCT-8, 72 h. In outline:
as §1

The nature of series [3]: Hemolytic toxicity in mouse erythrocytes assessed as induction of cell membrane disruption incubated for 30 mins by hemoglobin release based spectrophotometry. The arrangement: species or system Erythrocyte. In short, it runs like this: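 Erythrocytes were exposed to compounds (DMSO stock, water-diluted) for 30 min at room temperature, then centrifuged. Hemoglobin released into the supernatant was read at 540 nm. DMSO served as negative control and 1% Triton X-100 as positive control.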

The test system of a further series is MRC5. Nature of the series: Cytotoxicity against human MRC5 cells after 72 hrs by MTT assay. The class given is cell-based. The conditions noted are these: mrc5, 72 h.

Consider `COc1ccc(/C=N/Nc2nc3ccccc3s2)c(OC)c1`, for which the IC50 (in series [1]; in the series with MDA-MB-435; in series [2]) was more than 16 µM throughout. In addition, the EC50 (as a rule, the concentration needed to bring the measured effect to its halfway point) at 30 min in series [3] was more than 200 µg/mL.

On to `Clc1ccc(/C=N/Nc2nc3ccccc3s2)c(Cl)c1`, for which the IC50 (in series [1]; in the series on MDA-MB-435; in series [2]) was more than 15.5 µM in each case. Further, the EC50 at 30 min in series [3] was more than 200 µg/mL.

On to `Oc1cccc(/C=N/Nc2nc3ccccc3s2)c1O`, for which the figures for the IC50 (in series [1]; with MDA-MB-435; in series [2]) were 0.35 µM, more than 17.5 µM and 1.29 µM, respectively. In addition, the EC50 at 30 min in series [3] was more than 200 µg/mL. In the series with MRC5, the Activity entry is “Non-toxic”.

Take `C(=N\Nc1nc2ccccc2s1)/c1ccc(-c2ccccn2)cc1`: the IC50 (usually the concentration that gives 50% inhibition) in series [1] was 11.5 µM; in the series on MDA-MB-435, more than 15.1 µM; in series [2], more than 15.1 µM. In series [3], the EC50 at 30 min was more than 200 µg/mL. Besides, in the series on MRC5, the Activity entry is “Non-toxic”.

Take `O=[N+]([O-])c1ccc(O)c(/C=N/Nc2nc3ccccc3s2)c1`: the IC50 in series [1] stood at 1.65 µM; with MDA-MB-435 it was 14 µM; in series [2] it was 13.5 µM. Also, the EC50 at 30 min in series [3] was more than 200 µg/mL. Further, in the series on MRC5, the Activity result is “Non-toxic”.

Regarding `CN(C)c1ccc(/C=N/Nc2nc3ccccc3s2)cc1`, the IC50 (in series [1]; with MDA-MB-435; in series [2]) was more than 16.9 µM each time. Further, the EC50 at 30 min in series [3] is more than 200 µg/mL.

For `Fc1ccc(/C=N/Nc2nc3ccccc3s2)c(F)c1`, the IC50 (in series [1]; in the series with MDA-MB-435; in series [2]) was more than 17.3 µM in each case. The EC50 at 30 min in series [3] was more than 200 µg/mL.

Consider `Oc1ccc(O)c(/C=N/Nc2nc3ccccc3s2)c1`, for which the IC50 in series [1] worked out at 0.59 µM; in the series on MDA-MB-435 it was 6.27 µM; in series [2] it was 11.2 µM. Besides, in series [3], the EC50 at 30 min was more than 200 µg/mL. In the series with MRC5, the Activity result is “Non-toxic”.

For `COc1cc(/C=N/Nc2nc3ccccc3s2)ccc1O`, the IC50 (in series [1]; in the series with MDA-MB-435; in series [2]) was more than 16.7 µM in each case. In addition, the half-maximal effective concentration (EC50) at 30 min in series [3] was more than 200 µg/mL.

With `COc1cccc2c1C(=O)c1c(O)c3c(c(O)c1C2=O)C[C@@](O)(C(=O)CO)C[C@@H]3O[C@H]1C[C@H](N)[C@H](O)[C@H](C)O1` [DOXORUBICIN], in series [3], the EC50 at 30 min is more than 200 µg/mL.

Regarding `O=C(O)c1ccccc1/C=N/Nc1nc2ccccc2s1`, the IC50 (in series [1]; in the series on MDA-MB-435; in series [2]) was more than 16.8 µM in each case. Besides, the EC50 at 30 min in series [3] is more than 200 µg/mL.

Take `C(=N\Nc1nc2ccccc2s1)/c1ccc2c(c1)OCO2`: the IC50 in series [1] is 5.51 µM; in the series with MDA-MB-435 it was more than 16.8 µM; in series [2], more than 16.8 µM. Moreover, the EC50 at 30 min in series [3] is more than 200 µg/mL. Further, the Activity entry with MRC5 is given as “Non-toxic”.

For the compound `Oc1ccc(/C=N/Nc2nc3ccccc3s2)c(O)c1`, the IC50 in series [1] was 1.89 µM; in the series on MDA-MB-435, 14.4 µM; in series [2], 3.43 µM. In addition, the concentration giving a half-maximal response (EC50) at 30 min in series [3] is more than 200 µg/mL. Further, the Activity entry with MRC5 is reported as “Non-toxic”.

Consider `Oc1ccc(/C=N/Nc2nc3ccccc3s2)cc1O`, for which the IC50 was 13.6 µM in series [1], more than 17.5 µM in the series on MDA-MB-435 and more than 17.5 µM in series [2]. In series [3], the EC50 at 30 min is more than 200 µg/mL. In the series with MRC5, the Activity result was “Non-toxic”.

Regarding `Cc1ccc(/C=N/Nc2nc3ccccc3s2)c(C)c1`, the IC50 (in series [1]; in the series with MDA-MB-435; in series [2]) was more than 17.8 µM each time. Moreover, in series [3], the EC50 at 30 min is more than 200 µg/mL.

Regarding `Clc1ccc(/C=N/Nc2nc3ccccc3s2)cc1`, the IC50 (in series [1]; in the series on MDA-MB-435; in series [2]) was more than 17.4 µM in each case. Moreover, the EC50 at 30 min in series [3] is more than 200 µg/mL.

Regarding `Brc1ccc(/C=N/Nc2nc3ccccc3s2)cc1`, the IC50 (in series [1]; with MDA-MB-435; in series [2]) was more than 15.1 µM throughout. In addition, the concentration giving a half-maximal response (EC50) at 30 min in series [3] was more than 200 µg/mL.

Take `Oc1ccc(/C=N/Nc2nc3ccccc3s2)cc1`: the IC50 in series [1] was 4.6 µM; in the series on MDA-MB-435, more than 18.6 µM; in series [2], more than 18.6 µM. Moreover, the EC50 at 30 min in series [3] was more than 200 µg/mL. In addition, the Activity entry in the series with MRC5 was “Non-toxic”.
